Compound activity: PubChem, several laboratories
This is a sample that favours compounds with a hit; in the whole collection about 0.86% have one here.
TNAP inh noacc = blocks human TNAP activity with no phosphate acceptor present. P05186. purified TNAP, CDP-star luminescence, 30 min. inhibition, % at 20 µM. hit rate 0.26% among 200,000;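 active means tissue-nonspecific alkaline phosphatase inhibition above about 50% at 20 µM in the single-dose screen, limit read from the data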;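 further: 0% = DMSO negative control and 100% = EDTA positive control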
Target sequence (P05186 whole entry, looked up): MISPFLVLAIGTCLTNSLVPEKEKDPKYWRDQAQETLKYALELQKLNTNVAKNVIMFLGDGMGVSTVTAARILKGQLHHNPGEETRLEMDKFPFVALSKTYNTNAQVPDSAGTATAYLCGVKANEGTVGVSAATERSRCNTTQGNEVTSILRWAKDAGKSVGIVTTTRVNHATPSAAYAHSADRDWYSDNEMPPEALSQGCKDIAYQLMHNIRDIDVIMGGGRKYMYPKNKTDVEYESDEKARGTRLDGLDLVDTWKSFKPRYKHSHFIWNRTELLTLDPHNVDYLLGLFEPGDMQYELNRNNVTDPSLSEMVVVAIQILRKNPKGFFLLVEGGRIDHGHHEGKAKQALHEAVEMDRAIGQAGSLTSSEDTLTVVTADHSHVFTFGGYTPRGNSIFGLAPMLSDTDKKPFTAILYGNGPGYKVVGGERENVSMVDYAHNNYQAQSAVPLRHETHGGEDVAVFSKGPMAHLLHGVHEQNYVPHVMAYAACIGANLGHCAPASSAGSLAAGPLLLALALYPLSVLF
DTT redox prof = compounds producing H2O2 with reducing agent – biochemical, NIH compound library profiling, artefact control for MLSCN library redox annotation, primary screen. DTT-dependent redox cycling H2O2, phenol red/HRP absorbance; 100% = 100 µM peroxide control, 0% = buffer. activation, % at 10 µM. hit rate 0.03% among 200,000. AID 878;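 active means activation of at least 50% relative to the plate's high and low controls in the primary single-dose screen; inactive means activation below 50%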;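 further: compound incubated with DTT at 0.8 mM final as the reducing agent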
PERK inh = blocks human PERK kinase; Q9NZJ5; CHO PERK-DD fusion, SEAP luminescence translation reporter; inhibition, % at 5.6 µM; hit rate 0.17% among 220,000; AID 1416;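 active means inhibition above the mean inhibition of all tested compounds plus 3 SD, set separately per screening campaign, cut at about 2.9% in these data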;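 further: PERK kinase domain activated by AP20187 dimerizer at 100 nM; 0% = DMSO with dimerizer and 100% = rapamycin at 8.4 µM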
TNAP inh hi DEA = blocks human TNAP under high phosphate acceptor concentration | purified TNAP, CDP-star luminescence, 1 M DEA | P05186 | hit rate 0.03% among 200,000 | inhibition, % at 20 µM | AID 1135;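 active means over 50% inhibition of tissue-nonspecific alkaline phosphatase at 20 µM in the single-dose screen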;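 further: plate controls were DMSO wells for no effect and EDTA-quenched wells as full inhibition for full effect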
TNAP act hi DEA = increases human TNAP activity under high phosphate acceptor concentration; P05186; purified TNAP, CDP-star luminescence, 1 M DEA, 30 min; hits give high values; 0 = EDTA background, 1 = DMSO-only activity; activation factor at 20 µM; 200,000 tested, under 10 active;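 active means activation factor at least 2 at 20 µM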
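Dosing: 20 µM single point. System: human TNAP. Amount: TNAP 1/800 final. Incubation: 30 min, room temperature. Read-out: TNAP activation factor scaled between EDTA and DMSO control wells. Signal: luminescence from CDP-star hydrolysis. Medium: 1 M DEA, pH 9.8, Mg2+, Zn2+. Control set: EDTA negative control, DMSO positive control.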
p97 inhibitor = human p97 ATPase inhibition; recombinant p97 ATPase, Kinase-Glo ATP luminescence, 3 h; inhibition, % at 8 µM; hit rate 0.42% among 220,000; AID 1481; in the data active means inhibition above about 15%;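 further: 0% = DMSO vehicle and 100% = wells lacking enzyme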
An asterisk follows results filed as active; . = no result given.

SMILES	TNAP inh noacc	DTT redox prof	PERK inh	TNAP inh hi DEA	TNAP act hi DEA	p97 inhibitor
Cc1cc(C)nc(NN2C(=O)/C(=C/c3ccc(O)cc3)SC2=S)n1	94*	-5	1	43	0.6	4
CCn1c(SCC(=O)c2ccc(O)c(O)c2)nnc1-c1ccccc1	50*	-2	1	6	0.9	1
N#Cc1ccccc1NC(=O)C1SC(=Nc2ccccc2)C(C(=O)Nc2ccc(Cl)cc2)=C1N (stereo not given)	-9	0	0	-3	1	9
O=C(O)Cn1nc(-c2ccccc2)oc1=O	-7	0	3.0*	-2	1	0
CCn1c(SCC(=O)N2CCCc3ccccc32)nnc1-c1c[nH]c2ccccc12	-10	1	-1	0	1	2
CC(=O)Nc1ccc(NC(=O)C(C)n2nc(C)c([N+](=O)[O-])c2C)cc1 (stereo not given)	-3	0	3.0*	-5	1	2
CC(=O)Nc1ccc(S(=O)(=O)N2CCN(C)CC2)cc1	-5	0	3.1*	-7	1.1	4
CC(C)C(=O)NNc1ccc(C(F)(F)F)cn1	.	.	3.6*	.	.	9
COc1cc(NC(=O)[C@@H](NC(=O)c2ccco2)C(C)C)c(OC)cc1NC(=O)c1ccccc1	-11	-1	0	-4	1	1
COC(=O)[C@@H](N)CS	-8	2	3.0*	2	1	6
O=C1C2CC=CCC2C(=O)N1c1n[nH]c(CCc2ccccc2)n1 (stereo not given)	79*	0	0	2	1	-4
CC1CCCN(C(=O)CSc2nc3ncccc3[nH]2)C1 (stereo not given)	53*	0	-2	-5	1	-4
O=C1C2CC=CCC2C(=O)N1c1n[nH]c(-c2ccccc2)n1 (stereo not given)	97*	1	0	2	1	-6
CCOC(=O)C1=NN(c2cccc(Cl)c2)C2=NC(C)=C(C(=O)OC)C(c3cccs3)N12 (stereo not given)	-7	-1	1	-2	1	-4
O=c1[nH][nH]c(-c2ccccc2)c1C=Nc1cccc(Cl)c1	-134	2	2.9*	-6	1.1	5
CCc1ccc(OC2=NS(=O)(=O)c3ccccc32)cc1	-5	0	-1	2	1	0
Cc1ccc(S(N)(=O)=O)cc1NC(=O)C1CC2CCC1C2 (stereo not given)	-2	-4	3.0*	4	1	1
Cc1cccc(-c2nnc(SCC(=O)Nc3nc4c(s3)CCCC4)n2C)c1	2	1	-1	6	0.9	1
S=c1[nH]nc(C2COc3ccccc3O2)o1 (stereo not given)	-13	0	3.0*	-7	1.1	-3
Cc1c(NS(=O)(=O)c2cc(NC(=O)CCN3CCCC(C)C3)ccc2Cl)c(=O)n(-c2ccccc2)n1C (stereo not given)	-12	-1	0	-6	1.1	-4
O=C(Cc1ccccc1)N/N=C/c1ccc(OC(=O)/C=C\c2ccco2)cc1	-9	3	1	-2	1	2
COc1ccc(-c2nn(-c3ccccc3)cc2C(=O)O)cc1	-15	0	3.2*	-7	1.1	2
CCCn1cnc2c(=S)nc(N)[nH]c21	.	.	3.4*	.	.	12
NNc1nc2c(-c3ccc(Cl)cc3)nnn2c2ccccc12	-33	-2	0	-5	1.1	2
COC(=O)C1CCN(C2CC(=O)N(c3cc(C)cc(C)c3)C2=O)CC1 (stereo not given)	-9	0	1	-1	1	3
SMILES	TNAP inh noacc	DTT redox prof	PERK inh	TNAP inh hi DEA	TNAP act hi DEA	p97 inhibitor
Cn1cc(CNCc2cnc3ccccn23)c(-c2ccc(Oc3ccccc3)cc2)n1	74*	0	0	39	0.6	0
O=C(CCl)Nc1cn(-c2ccccc2)nc1-c1ccccc1	-17	-1	0	-5	1.1	15*
Cc1cc(Br)ccc1OCC(=O)NNC(=O)C(=O)Nc1ccccc1	-83	0	2	-8	1.1	5
Cc1[nH]nc(-c2ccc(O)c(C)c2O)c1Oc1ccccc1	72*	0	-1	-8	1.1	5
COc1cc(OC)c(OC)cc1/C=N/NC(=O)c1cc(-c2cccn2C)n[nH]1	85*	-8	1	10	0.9	5
CN1CCN(c2nc3ccccc3nc2C(C#N)S(=O)(=O)c2ccccc2)CC1 (stereo not given)	.	.	1	.	.	5
